Assay [1] addresses Casein kinase II alpha/beta (Homo sapiens) (UniProt P67870+P68400). The experiment in a line: Inhibition of human CSNK2A1/2B expressed in Escherichia coli BL21(DE3) using RRRDDDSDDD as substrate at 10 uM after 15 mins by scintillation counting. An outline of the steps:
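Holoenzyme from CSNK2A1 and CSNK2B subunits expressed separately in E. coli, extracts combined, column-purified. Enzyme preincubated with inhibitor in DMSO in Tris pH 7.5 kinase buffer. Final ATP 60 µM, peptide 114 µM. Incubated 37 °C for 15 min, spotted on P81 paper, washed with phosphoric acid and ethanol, then counted. Controls: DMSO (0%), no CK2 (100%).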

Assay [2] addresses Casein kinase II alpha/beta (Homo sapiens, UniProt P68400). The assay is described as follows: Inhibition of human CSNK2A1/2B expressed in Escherichia coli BL21(DE3) using RRRDDDSDDD as substrate after 15 mins by scintillation counting.
A short description of assay [3]: Inhibition of casein kinase-2. The gist of the method:
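Recombinant human CK2 holoenzyme (CSNK2A1 and CSNK2B expressed separately in E. coli, extracts combined and purified), preincubated with compound in DMSO in kinase buffer pH 7.5. 37 °C, 15 min, P81 paper, scintillation counting. IC50 from dose–response over 0.01–30 µM, at least triplicate independent experiments.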

A short description of assay [4]: Inhibition of calf thymus casein kinase-2 using casein as substrate after 15 mins by liquid scintillation counting. More on the design: species or system Bos taurus.
For assay [5], the target named is NUAK family SNF1-like kinase 1 (Homo sapiens, UniProt O60285). The experiment in a line: Inhibition of human recombinant ARK5 expressed in Sf9 cells assessed as autophosphorylation after 80 mins by scintillation counting. The gist of the method:
(§1)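 Commercial radiometric panel of His-tagged or GST-fused human kinases expressed in Sf9 cells, affinity-purified. Inhibitor added in 10% DMSO. Ten concentrations tested in singlicate; IC50 taken from dose–response curves.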

The target of assay [6] is Serine/threonine-protein kinase PLK4 (Homo sapiens, UniProt O00444). The experiment in a line: Inhibition of human recombinant SAK expressed in Sf9 cells using p38alpha-KRKR as substrate after 80 mins by scintillation counting. The gist of the method:
as §1

Another assay deals with Focal adhesion kinase 1 (Homo sapiens, UniProt Q05397). The assay is described as follows: Inhibition of human recombinant FAK expressed in Sf9 cells using poly(E,Y)4:1 as substrate after 80 mins by scintillation counting. The gist of the method: as §1
Assay [7] has as its target Proto-oncogene tyrosine-protein kinase Src (Homo sapiens, UniProt P12931). The experiment in a line: Inhibition of human recombinant SRC expressed in Sf9 cells using poly(E,Y)4:1 as substrate after 80 mins by scintillation counting. The gist of the method: as §1
A short description of assay [8]: Growth inhibition of human KYSE-70 cells at 20 uM after 96 hrs by crystal violet staining. Format: functional. As to conditions: KYSE-70, 96 h, read-out: GI. An outline of the steps: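 KYSE-70 esophageal cancer cells grown in RPMI 1640 with 10% FCS, penicillin G and streptomycin. Cells exposed 96 h to compounds dissolved in DMF (final solvent 0.1%). Fixed 20 min in 1% glutaraldehyde, stained 30 min with 0.02% crystal violet, washed 30 min in water. Bound dye dissolved in ethanol/water 7:3, absorbance read at 570 nm.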

For the next assay, the target named is Ephrin type-B receptor 4 (Homo sapiens, UniProt P54760). The experiment in a line: Inhibition of human recombinant EPHB4 expressed in Sf9 cells using poly(E,Y)4:1 as substrate after 80 mins by scintillation counting. An outline of the steps:
as §1

In assay [9] the target is Serine/threonine-protein kinase PLK1 (Homo sapiens, UniProt P53350). The assay is described as follows: Inhibition of human recombinant PLK1 expressed in Sf9 cells using casein as substrate after 80 mins by scintillation counting. The gist of the method:
as §1

Assay [10] has as its target Receptor tyrosine-protein kinase erbB-2 (Homo sapiens, UniProt P04626). The experiment in a line: Inhibition of human recombinant ERBB2 expressed in Sf9 cells using poly(E,Y)4:1 as substrate after 80 mins by scintillation counting. An outline of the steps: as §1
The target in assay [11] is Insulin-like growth factor 1 receptor (Homo sapiens, UniProt P08069). The assay is described as follows: Inhibition of human recombinant IGF1R expressed in Sf9 cells using poly(E,Y)4:1 as substrate after 80 mins by scintillation counting. The gist of the method:
as §1

In a further assay the target is Angiopoietin-1 receptor (Homo sapiens, UniProt Q02763). The experiment in a line: Inhibition of human recombinant TIE2 expressed in Sf9 cells using poly(E,Y)4:1 as substrate after 80 mins by scintillation counting. The gist of the method: as §1
Another assay concerns the target Aurora kinase B (Homo sapiens, UniProt Q96GD4). The assay is described as follows: Inhibition of human recombinant aurora-B expressed in Sf9 cells using tetra(LRRWSLG) as substrate after 80 mins by scintillation counting. An outline of the steps:
as §1

Assay [12] concerns the target Mitogen-activated protein kinase kinase kinase 8 (Homo sapiens, UniProt P41279). The assay is described as follows: Inhibition of human recombinant COT expressed in Sf9 cells assessed as autophosphorylation after 80 mins by scintillation counting. An outline of the steps: as §1
Assay [13] concerns the target Cyclin-dependent kinase 2/cyclin A (Homo sapiens, UniProt P24941). The assay is described as follows: Inhibition of human recombinant CDK2/CyclinA expressed in Sf9 cells using histone H1 as substrate after 80 mins by scintillation counting. The gist of the method: as §1
Assay [14] has as its target RAC-alpha serine/threonine-protein kinase (Homo sapiens, UniProt P31749). The assay is described as follows: Inhibition of human recombinant AKT1 expressed in Sf9 cells using GSK3(14-27) as substrate after 80 mins by scintillation counting. The gist of the method: as §1
For assay [15], the target named is Vascular endothelial growth factor receptor 3 (Homo sapiens, UniProt P35916). The assay is described as follows: Inhibition of human recombinant VEGF-R3 expressed in Sf9 cells using poly(E,Y)4:1 as substrate after 80 mins by scintillation counting. The gist of the method:
as §1

Assay [16] concerns the target Cyclin-dependent kinase 4/cyclin D1 (Homo sapiens, UniProt P11802). The experiment in a line: Inhibition of human recombinant CDK4/CyclinD1 expressed in Sf9 cells using RB-CTF as substrate after 80 mins by scintillation counting. An outline of the steps:
as §1

Assay [17] deals with Serine/threonine-protein kinase B-raf (Homo sapiens, UniProt P15056). The experiment in a line: Inhibition of human recombinant B-RAF expressed in Sf9 cells using MEK1 KM as substrate after 80 mins by scintillation counting. An outline of the steps:
as §1

In assay [18] the target is Hepatocyte growth factor receptor (Homo sapiens, UniProt P08581). The experiment in a line: Inhibition of human recombinant MET expressed in Sf9 cells using poly(A,E,K,Y)6:2:5:1 as substrate after 80 mins by scintillation counting. An outline of the steps:
as §1

A further assay has as its target Aurora kinase A (Homo sapiens, UniProt O14965). The assay is described as follows: Inhibition of human recombinant aurora-A expressed in Sf9 cells using tetra(LRRWSLG) as substrate after 80 mins by scintillation counting. An outline of the steps:
as §1

Another assay addresses Insulin receptor (Homo sapiens, UniProt P06213). The experiment in a line: Inhibition of human recombinant INS-R expressed in Sf9 cells using poly(A,E,K,Y)6:2:5:1 as substrate after 80 mins by scintillation counting. The gist of the method: as §1
Assay [19] has as its target Vascular endothelial growth factor receptor 2 (Homo sapiens, UniProt P35968). The assay is described as follows: Inhibition of human recombinant VEGF-R2 expressed in Sf9 cells using poly(E,Y)4:1 as substrate after 80 mins by scintillation counting. An outline of the steps:
as §1

Assay [20] is described as follows: Inhibition of rat liver casein kinase-2 preincubated for 5 mins prior ATP addition measured after 40 mins.

We go through 22 compounds from ChEMBL document CHEMBL1955824, “Indeno[1,2-b]indole derivatives as a novel class of potent human protein kinase CK2 inhibitors” (Bioorg Med Chem, 2012).

The term inhibition denotes the relative decrease from the control value, in per cent. As a reminder, the IC50 is the concentration at which inhibition is half-maximal.

Sequence of Casein kinase II alpha/beta (Homo sapiens) (P67870 2-215 limits assumed): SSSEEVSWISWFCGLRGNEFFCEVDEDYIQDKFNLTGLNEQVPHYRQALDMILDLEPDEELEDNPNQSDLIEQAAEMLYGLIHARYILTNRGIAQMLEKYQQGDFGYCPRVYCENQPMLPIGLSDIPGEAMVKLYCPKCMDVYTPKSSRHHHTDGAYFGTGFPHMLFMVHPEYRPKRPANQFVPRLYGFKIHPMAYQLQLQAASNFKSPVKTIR
Sequence of Casein kinase II alpha/beta (Homo sapiens) (P68400 whole entry partner): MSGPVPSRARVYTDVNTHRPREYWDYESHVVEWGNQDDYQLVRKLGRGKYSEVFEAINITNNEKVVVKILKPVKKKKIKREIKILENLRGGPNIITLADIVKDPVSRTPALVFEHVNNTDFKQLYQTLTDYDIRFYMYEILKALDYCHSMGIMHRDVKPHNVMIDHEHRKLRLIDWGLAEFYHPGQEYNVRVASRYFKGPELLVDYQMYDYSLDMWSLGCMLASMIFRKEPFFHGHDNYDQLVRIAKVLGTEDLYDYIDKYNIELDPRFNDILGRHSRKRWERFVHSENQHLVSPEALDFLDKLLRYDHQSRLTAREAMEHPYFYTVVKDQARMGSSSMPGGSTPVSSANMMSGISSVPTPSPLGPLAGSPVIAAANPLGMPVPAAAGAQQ
Sequence of Serine/threonine-protein kinase PLK4 (O00444 whole entry): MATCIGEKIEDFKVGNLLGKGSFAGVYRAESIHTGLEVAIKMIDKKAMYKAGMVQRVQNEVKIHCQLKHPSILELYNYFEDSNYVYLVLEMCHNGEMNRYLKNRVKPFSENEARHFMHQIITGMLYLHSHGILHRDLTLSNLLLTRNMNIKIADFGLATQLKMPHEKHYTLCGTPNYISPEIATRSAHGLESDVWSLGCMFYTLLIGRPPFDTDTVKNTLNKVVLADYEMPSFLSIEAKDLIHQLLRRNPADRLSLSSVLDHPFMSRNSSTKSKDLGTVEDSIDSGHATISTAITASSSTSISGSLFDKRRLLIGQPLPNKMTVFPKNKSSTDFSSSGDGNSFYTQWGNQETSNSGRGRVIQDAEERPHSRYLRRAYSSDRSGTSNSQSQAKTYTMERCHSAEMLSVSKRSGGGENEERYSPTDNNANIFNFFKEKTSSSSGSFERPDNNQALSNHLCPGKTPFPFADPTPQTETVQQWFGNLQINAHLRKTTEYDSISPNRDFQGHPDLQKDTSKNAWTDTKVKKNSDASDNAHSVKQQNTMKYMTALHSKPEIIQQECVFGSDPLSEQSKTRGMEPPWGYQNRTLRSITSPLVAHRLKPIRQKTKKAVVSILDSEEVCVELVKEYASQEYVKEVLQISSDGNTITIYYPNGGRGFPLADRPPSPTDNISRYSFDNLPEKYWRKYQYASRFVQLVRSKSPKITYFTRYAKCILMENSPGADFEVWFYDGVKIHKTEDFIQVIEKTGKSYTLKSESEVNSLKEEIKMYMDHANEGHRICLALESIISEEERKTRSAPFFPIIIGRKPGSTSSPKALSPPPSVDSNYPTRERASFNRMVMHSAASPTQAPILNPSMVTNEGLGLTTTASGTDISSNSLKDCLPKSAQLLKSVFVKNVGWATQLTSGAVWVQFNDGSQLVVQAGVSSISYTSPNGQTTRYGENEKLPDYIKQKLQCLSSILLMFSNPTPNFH
Sequence of Receptor tyrosine-protein kinase erbB-2 (P04626 whole entry): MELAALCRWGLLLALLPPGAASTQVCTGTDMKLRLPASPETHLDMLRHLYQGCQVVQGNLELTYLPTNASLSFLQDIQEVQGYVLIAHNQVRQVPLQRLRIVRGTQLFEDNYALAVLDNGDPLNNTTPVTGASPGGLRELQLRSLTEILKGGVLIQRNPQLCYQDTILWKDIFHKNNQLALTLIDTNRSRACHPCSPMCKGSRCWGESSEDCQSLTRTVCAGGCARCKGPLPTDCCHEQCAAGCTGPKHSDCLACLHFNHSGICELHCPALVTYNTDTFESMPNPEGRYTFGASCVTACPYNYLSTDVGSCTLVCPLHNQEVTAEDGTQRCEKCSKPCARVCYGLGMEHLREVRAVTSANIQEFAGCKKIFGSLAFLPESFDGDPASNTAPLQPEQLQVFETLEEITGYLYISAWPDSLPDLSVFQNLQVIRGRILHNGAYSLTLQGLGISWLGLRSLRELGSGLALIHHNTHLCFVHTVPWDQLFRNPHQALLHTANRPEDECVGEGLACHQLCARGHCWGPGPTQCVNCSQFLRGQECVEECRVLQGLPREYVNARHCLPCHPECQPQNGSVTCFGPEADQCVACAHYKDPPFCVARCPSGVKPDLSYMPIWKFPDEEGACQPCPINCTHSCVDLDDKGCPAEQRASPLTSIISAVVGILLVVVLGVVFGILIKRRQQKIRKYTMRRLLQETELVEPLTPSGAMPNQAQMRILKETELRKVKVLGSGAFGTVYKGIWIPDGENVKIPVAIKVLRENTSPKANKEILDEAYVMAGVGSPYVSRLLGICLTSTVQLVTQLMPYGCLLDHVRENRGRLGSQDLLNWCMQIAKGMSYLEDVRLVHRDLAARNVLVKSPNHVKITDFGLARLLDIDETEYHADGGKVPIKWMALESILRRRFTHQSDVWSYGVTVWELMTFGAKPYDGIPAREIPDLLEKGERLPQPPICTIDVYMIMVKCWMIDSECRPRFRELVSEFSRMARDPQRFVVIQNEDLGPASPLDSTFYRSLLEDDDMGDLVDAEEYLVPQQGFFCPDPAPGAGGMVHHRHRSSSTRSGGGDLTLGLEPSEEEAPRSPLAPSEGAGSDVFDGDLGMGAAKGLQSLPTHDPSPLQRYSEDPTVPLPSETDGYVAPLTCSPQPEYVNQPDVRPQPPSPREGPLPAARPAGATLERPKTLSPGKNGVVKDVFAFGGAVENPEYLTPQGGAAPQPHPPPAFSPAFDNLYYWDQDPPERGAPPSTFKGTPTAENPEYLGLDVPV
Sequence of Aurora kinase B (Q96GD4 whole entry): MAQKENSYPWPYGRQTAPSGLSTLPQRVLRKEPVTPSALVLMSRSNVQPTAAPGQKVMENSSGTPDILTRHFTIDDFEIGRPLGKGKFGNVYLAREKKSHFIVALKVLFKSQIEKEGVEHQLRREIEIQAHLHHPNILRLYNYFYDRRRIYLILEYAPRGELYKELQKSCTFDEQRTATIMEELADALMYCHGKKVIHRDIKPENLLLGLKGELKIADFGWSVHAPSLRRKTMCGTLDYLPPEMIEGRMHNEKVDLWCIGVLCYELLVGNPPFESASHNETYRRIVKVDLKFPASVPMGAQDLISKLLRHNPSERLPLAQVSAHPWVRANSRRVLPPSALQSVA
Sequence of Hepatocyte growth factor receptor (P08581 whole entry): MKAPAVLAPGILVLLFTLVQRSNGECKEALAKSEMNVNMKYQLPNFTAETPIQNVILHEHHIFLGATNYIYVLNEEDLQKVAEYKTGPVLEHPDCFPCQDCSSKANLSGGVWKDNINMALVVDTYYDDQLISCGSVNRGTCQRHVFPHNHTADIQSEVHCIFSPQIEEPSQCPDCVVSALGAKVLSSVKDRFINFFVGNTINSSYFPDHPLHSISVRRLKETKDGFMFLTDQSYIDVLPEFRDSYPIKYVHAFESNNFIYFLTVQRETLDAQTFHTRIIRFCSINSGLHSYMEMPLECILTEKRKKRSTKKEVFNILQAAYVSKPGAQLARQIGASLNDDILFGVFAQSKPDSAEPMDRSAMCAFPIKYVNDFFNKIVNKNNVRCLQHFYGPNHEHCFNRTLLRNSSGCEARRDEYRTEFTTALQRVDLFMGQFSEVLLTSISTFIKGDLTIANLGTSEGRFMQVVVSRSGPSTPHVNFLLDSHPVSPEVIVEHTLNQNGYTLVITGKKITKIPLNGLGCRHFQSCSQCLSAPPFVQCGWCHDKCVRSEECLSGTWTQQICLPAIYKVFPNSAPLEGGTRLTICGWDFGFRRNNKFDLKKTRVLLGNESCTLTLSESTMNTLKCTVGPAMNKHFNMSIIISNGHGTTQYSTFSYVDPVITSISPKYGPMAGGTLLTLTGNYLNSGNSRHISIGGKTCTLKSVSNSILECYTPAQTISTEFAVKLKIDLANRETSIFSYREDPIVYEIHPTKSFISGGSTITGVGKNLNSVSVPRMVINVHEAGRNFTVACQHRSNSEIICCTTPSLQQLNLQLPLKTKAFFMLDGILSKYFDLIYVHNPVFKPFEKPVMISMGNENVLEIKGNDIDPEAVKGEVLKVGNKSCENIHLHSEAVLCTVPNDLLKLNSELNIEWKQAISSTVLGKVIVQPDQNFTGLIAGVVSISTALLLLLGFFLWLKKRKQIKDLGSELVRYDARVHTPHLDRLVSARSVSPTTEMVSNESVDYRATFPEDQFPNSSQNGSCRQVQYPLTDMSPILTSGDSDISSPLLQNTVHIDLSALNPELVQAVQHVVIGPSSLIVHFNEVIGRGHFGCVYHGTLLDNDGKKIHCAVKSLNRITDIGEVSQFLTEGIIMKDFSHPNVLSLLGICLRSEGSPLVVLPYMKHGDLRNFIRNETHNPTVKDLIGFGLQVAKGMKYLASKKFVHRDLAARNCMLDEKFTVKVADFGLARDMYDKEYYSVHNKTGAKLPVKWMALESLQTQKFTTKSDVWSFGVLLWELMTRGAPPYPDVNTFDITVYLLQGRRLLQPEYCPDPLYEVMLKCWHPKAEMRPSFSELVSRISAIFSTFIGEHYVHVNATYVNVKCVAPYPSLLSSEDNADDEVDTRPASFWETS
Sequence of RAC-alpha serine/threonine-protein kinase (P31749 whole entry): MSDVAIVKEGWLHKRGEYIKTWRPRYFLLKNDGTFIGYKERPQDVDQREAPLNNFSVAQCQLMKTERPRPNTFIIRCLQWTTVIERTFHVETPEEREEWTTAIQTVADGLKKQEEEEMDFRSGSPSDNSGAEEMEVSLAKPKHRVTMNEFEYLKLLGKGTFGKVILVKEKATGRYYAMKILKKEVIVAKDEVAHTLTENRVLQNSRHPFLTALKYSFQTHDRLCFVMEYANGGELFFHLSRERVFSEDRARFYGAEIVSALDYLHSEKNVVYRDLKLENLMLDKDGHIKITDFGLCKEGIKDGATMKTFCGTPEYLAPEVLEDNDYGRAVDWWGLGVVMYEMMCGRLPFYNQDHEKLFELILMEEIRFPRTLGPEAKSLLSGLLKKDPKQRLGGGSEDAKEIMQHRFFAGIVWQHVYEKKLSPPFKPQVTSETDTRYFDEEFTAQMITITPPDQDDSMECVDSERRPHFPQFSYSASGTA

As to `COc1ccc(CCn2c3c(c4c(O)cccc42)C(=O)c2ccccc2-3)cc1OC`, the inhibition in assay [1] stood at 34%.

`O=C1CCCc2c1c1c(n2Cc2ccccc2)-c2ccccc2C1=O` gave an inhibition in assay [1] of 48%.

For the compound `COC(=O)C1C(=O)c2c([nH]c3c2C(=O)c2ccccc2-3)CC1C` (configuration not stated), the inhibition in assay [1] stood at 28%.

In assay [1], `COc1ccc(CCn2c3c(c4c2-c2ccccc2C4=O)C(=O)CCC3)cc1OC` showed an inhibition of 50%.

For the compound `CC(c1ccccc1)n1c2c(c3c1-c1ccccc1C3=O)C(=O)CCC2` (configuration not stated), the inhibition in assay [1] worked out at 66%. In assay [2], this compound came in with an IC50 of 4.66 µM.

`O=C1CC(c2ccccc2)Cc2c1c1c(n2Cc2ccccc2)-c2ccccc2C1=O` (racemic) displayed an inhibition in assay [1] of 3%.

As for `OC[C@H]1O[C@@H](n2cnc3cc(Cl)c(Cl)cc32)[C@H](O)[C@@H]1O` [DICHLORORIBOBENZIMIDAZOLE], 15 µM corresponded to half-maximal inhibition in assay [3] (IC50).

The compound `O=C1CCCc2c1c1c(n2CCCc2ccccc2)-c2ccccc2C1=O` returned an inhibition in [1] of 27%.

As for `O=C1CCCc2[nH]c3c(c21)C(=O)c1ccccc1-3`, the inhibition in [1] is 19%.

Take `COc1ccc(Cn2c3c(c4c2-c2ccccc2C4=O)C(=O)CCC3)cc1`: the inhibition in [1] amounted to 41%.

On to `O=C1c2ccccc2-c2c1c1c(O)cccc1n2Cc1ccccc1`, for which the inhibition in assay [1] came out at 25%.

As for `O=C1CCCc2c1c1c(n2CCc2ccccc2)-c2ccccc2C1=O`, in assay [1], the inhibition stood at 67%.

Compound `O=C1CCCc2c1c1c(n2Cc2ccccn2)-c2ccccc2C1=O` came in with an inhibition in assay [1] of 30%.

Take `Brc1c(Br)c(Br)c2[nH]nnc2c1Br` [TETRABROMOBENZOTRIAZOLE]: in assay [4], half-maximal inhibition (IC50) was put at 1.6 µM.

For `CC1CC(=O)c2c3c(n(Cc4ccccc4)c2C1)-c1ccccc1C3=O` (racemic), the inhibition in [1] was found to be 11%.

On to `CC(C)n1c2c(c3c1-c1ccccc1C3=O)C(=O)CCC2`, for which the IC50 (in assay [5]; in [6]; at Focal adhesion kinase 1; in assay [7]; at Ephrin type-B receptor 4; in assay [9]) was above 35 µM each time. In addition, the IC50 (in assay [10]; in assay [11]; on Angiopoietin-1 receptor; at Aurora kinase B; in assay [12]; in assay [13]) was above 35 µM each time. In addition, the IC50 (in assay [14]; in [15]; in [16]; in assay [17]; in assay [18]; at Aurora kinase A) was above 35 µM in each case. Further, the IC50 (on Insulin receptor; in assay [19]) was above 35 µM each time. Moreover, the inhibition of growth at 20 µM in [8] stood at 25%.

Consider `O=C1CCCc2c1c1c(n2-c2ccccc2)-c2ccccc2C1=O`, for which the inhibition in assay [1] came out at 60%.

As to `O=c1oc2c(O)c(O)cc3c(=O)oc4c(O)c(O)cc1c4c23` [ELLAGIC ACID], the IC50 was found to be 0.51 µM in assay [5]; 2.97 µM in assay [6]; 3.11 µM at Focal adhesion kinase 1; 0.8 µM in [7]; 1.83 µM on Ephrin type-B receptor 4; 3.34 µM in assay [9]. Besides, the IC50 came to 3.54 µM in assay [10]; 0.25 µM in assay [11]; 0.26 µM on Angiopoietin-1 receptor; 2.5 µM on Aurora kinase B; 2.37 µM in assay [12]; 3.39 µM in [13]. The half-maximal inhibitory concentration (IC50) was 3.34 µM in assay [14]; 1.54 µM in assay [15]; 1.09 µM in assay [16]; 1.76 µM in assay [17]; 0.58 µM in [18]; 2.48 µM at Aurora kinase A. For the same compound, the IC50 amounted to 0.34 µM at Insulin receptor and 0.79 µM in [19].

The compound `O=C1c2ccccc2-c2c1c1c(O)cc(-c3ccccc3)cc1n2Cc1ccccc1` registered an inhibition in assay [1] of 31%.

In [20], `Cc1cc(O)c2c(c1)C(=O)c1cc(O)cc(O)c1C2=O` [EMODIN] returned an IC50 of 0.89 µM.

In assay [1], `CC1(C)CC(=O)c2c3c(n(Cc4ccccc4)c2C1)-c1ccccc1C3=O` came in with an inhibition of 10%.

Turning to `COC(=O)C1C(=O)c2c3c(n(Cc4ccccc4)c2CC1C)-c1ccccc1C3=O` (configuration not stated), the inhibition in assay [1] worked out at 15%.
